Measured values published in ChEMBL document CHEMBL2010657, “Cytotoxic angucycline class glycosides from the deep sea actinomycete Streptomyces lusitanus SCSIO LR32” (J Nat Prod, 2012).

What was measured:
Assay type in all cases: functional, cell-based
MCF7 = test: Cytotoxicity against human MCF7 cells after 48 hrs by MTT assay; conditions: MCF7, 48 h
Summary of the method: (§1)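 Cells grown in RPMI 1640 with 10% FBS at 37 °C, 5% CO2. Seeded at 2 × 10^3 cells/well and allowed 12 h before adding compounds in DMSO at various concentrations. After 48 h exposure, MTT (1 mg/mL in PBS) added for 4 h at 37 °C. Formazan dissolved in DMSO and read at A550. Viability taken as treated/untreated A550 × 100. IC50 reported. 5-FU and doxorubicin served as positive controls.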

HeLa = test: Cytotoxicity against human HeLa cells after 48 hrs by MTT assay; summary of the method: as §1
B16 = test: Cytotoxicity against mouse B16 cells after 48 hrs by MTT assay; conditions: B16, 48 h; summary of the method: as §1
HepG2 = test: Cytotoxicity against human HepG2 cells after 48 hrs by MTT assay; conditions: HepG2, 48 h; summary of the method: as §1
SW1990 = test: Cytotoxicity against human SW1990 cells after 48 hrs by MTT assay; conditions: SW1990, 48 h; summary of the method: as §1
NCI-H460 = test: Cytotoxicity against human NCI-H460 cells after 48 hrs by MTT assay; conditions: NCI-H460, 48 h; summary of the method: as §1

SMILES | IC50 (MCF7) | IC50 (HeLa) | IC50 (B16) | IC50 (HepG2) | IC50 (SW1990) | IC50 (NCI-H460)
COc1cccc2c1C(=O)c1c(O)c3c(c(O)c1C2=O)C[C@@](O)(C(=O)CO)C[C@@H]3O[C@H]1C[C@H](N)[C@H](O)[C@H](C)O1 [DOXORUBICIN] | 6.9 µM | 5.3 µM | 1.7 µM | 7.1 µM | > 100 µM | 11 µM
O=c1[nH]cc(F)c(=O)[nH]1 [FLUOROURACIL] | 35 µM | 43 µM | 33 µM | 34 µM | 45 µM | 29 µM
C[C@@H]1O[C@@H](O[C@H]2CC[C@H](O[C@H]3[C@H](O)C[C@H](c4ccc5c(c4O)C(=O)c4ccc(C[C@](C)(CC(=O)O)O[C@H]6CC[C@H](O[C@H]7CCC(=O)[C@H](C)O7)[C@H](C)O6)c(O)c4C5=O)O[C@@H]3C)O[C@H]2C)CCC1=O [GRINCAMYCIN B] | 12 µM | 6.4 µM | 2.1 µM | 8.5 µM | 11 µM | > 100 µM
C[C@@H]1O[C@@H](O[C@H]2CC[C@H](O[C@H]3[C@H](O)C[C@H](c4ccc5c(c4O)C(=O)c4ccc(C[C@@](C)(O)CC(=O)O)c(O)c4C5=O)O[C@@H]3C)O[C@H]2C)CCC1=O [GRINCAMYCIN C] | 11 µM | > 100 µM | > 100 µM | 31 µM | 31 µM | > 100 µM
C[C@@H]1O[C@@H](O[C@H]2CC[C@H](O[C@@](C)(CC(=O)O)Cc3ccc4c(c3O)C(=O)c3ccc([C@H]5C[C@H]6O[C@H]7CC(=O)[C@H](C)O[C@H]7O[C@@H]6[C@@H](C)O5)c(O)c3C4=O)O[C@H]2C)CCC1=O [GRINCAMYCIN D] | 6.1 µM | 12 µM | 9.7 µM | 9.7 µM | 22 µM | 30 µM
C[C@@H]1O[C@@H](O[C@H]2CC[C@H](O[C@H]3[C@H](O)C[C@H](c4ccc5c(c4O)C(=O)c4cc6c(c(O)c4C5=O)C[C@@](C)(O[C@H]4CC[C@H](O[C@H]5CCC(=O)[C@H](C)O5)[C@H](C)O4)CC6=O)O[C@@H]3C)O[C@H]2C)CCC1=O [GRINCAMYCIN E] | 8.7 µM | 11 µM | 5.4 µM | 11 µM | 16 µM | > 100 µM
C[C@@H]1O[C@@H](O[C@H]2CC[C@H](O[C@@H]3C[C@H](C4=Cc5c(-c6ccc(O)cc6)c(=O)oc6c7c(c(O)c(c56)C4=O)C=C[C@]4(O)C[C@@](C)(O[C@H]5CC[C@H](O[C@H]6CCC(=O)[C@H](C)O6)[C@H](C)O5)CC(=O)[C@]74O)O[C@H](C)[C@H]3O)O[C@H]2C)CCC1=O [GRINCAMYCIN F] | > 100 µM | > 100 µM | > 100 µM | > 100 µM | > 100 µM | > 100 µM
C[C@@H]1O[C@@H](O[C@H]2CC[C@H](O[C@H]3[C@H](O)C[C@H](c4ccc5c(c4O)C(=O)C4=C(C5=O)[C@@]5(O)C(=O)C[C@](C)(O[C@H]6CC[C@H](O[C@H]7CCC(=O)[C@H](C)O7)[C@H](C)O6)C[C@@]5(O)C=C4)O[C@@H]3C)O[C@H]2C)CCC1=O [GRINCAMYCIN] | 2.1 µM | 5.3 µM | 1.1 µM | 5.3 µM | 6.4 µM | 11 µM
